Bioassay records deposited in PubChem by SRMLSC.
This excerpt belongs to a sample that is enriched for hits.
bCat KO growth: beta-catenin-lacking colon tumor cell growth suppression | HCT116 beta-catenin knockout viability, CellTiter-Glo, 60 h; hits give low values | viability, % at 10 µM | 140,000 tested, 1.5% active | AID 818;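 active = viability at or under a set limit, the compound median less 4 SD, cut at about 6% in these data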;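 note: 0% = Hyamine 1622 control at 20 µM and 100% = untreated cell control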
HUVEC inhibit: blocks proliferation of human endothelial cells; HUVEC proliferation, CellTiter-Glo luminescence, 72 h; hits give low values; viability, % at 10 µM (by protocol); 86,000 tested, 1.1% active; AID 648;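 active = viability at or below 30%; inactive = viability above 30%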;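 note: 100% = median luminescence of DMSO-only cell control wells on each plate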
H69AR inhibit: growth inhibitors of human H69AR lung tumor cells; H69AR lung tumor viability, ATP luminescence, 72 h; hits give low values; viability, % at 10 µM; 85,000 tested, 6% active; AID 598;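 active = viability at or below 40%; inactive = viability above 40%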;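 note: multidrug resistant small cell line overexpressing MRP-1 efflux transporter; 100% = mean luminescence of untreated control wells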
PTEN del growth: PTEN-deleted cell growth suppression. viability, % at 10 µM. HCT116 PTEN-null viability, CellTiter-Glo, 60 h; hits give low values. AID 827. 140,000 tested, 1.2% active;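 active = viability at or below a set limit, 4 SD under the median of all tested compounds, cut at about 3.7% in these data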;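 note: PTEN knockout HCT116 line with beta catenin targeted HCT116 as companion control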
Fibroblast inh: blocks proliferation of human lung fibroblasts; LL 47 human lung fibroblast viability, ATP luminescence; hits give low values; viability, % at 10 µM; 85,000 tested, 1.1% active; AID 719;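 active = viability at or below 50% in the single dose screen; inactive = viability above 50%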;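 note: compound exposure lasted 72 h before the ATP readout; 100% = median luminescence of untreated cell-only wells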
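Material: human LL 47 lung fibroblast cells; quantity: 1,150 cells/well; medium: IMEM plus 15% FBS; doses: 0.1% DMSO in all compound wells; timing: overnight attachment after seeding, then 72 h compound exposure at 37 °C; detection: CellTiter-Glo luminescence; measure: % viability of median cell-only signal; controls: cell-only wells, no compound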
* marks the source's active call; other numbers are inactive results; . = not tested or not shown.

SMILES	bCat KO growth	HUVEC inhibit	H69AR inhibit	PTEN del growth	Fibroblast inh
COc1ccccc1Nc1nnc(SCC(=O)c2cc(C)n(CC3CCCO3)c2C)s1 (configuration not stated)	93.9	102.5	37.8*	87.3	99.8
COc1cc2cc(C(c3nnnn3C3CCCCC3)N(C)C3CCCCC3)c(=O)[nH]c2cc1OC (configuration not stated)	51.2	63.4	102.0	49.1	94.5
O=C(Nc1nc2ccccc2n1CCN1CCOCC1)c1cn(-c2ccccc2)nc1-c1ccccc1	16.6	63.4	19.2*	10.2	53.4
Cc1ccc(OC(=S)Nc2ccc(O)cc2)cc1	88.1	70.2	15.1*	87.1	96.8
CCCCCCCOC(=O)C[N+](C)(C)CCOC1CC2CCC1(C)C2(C)C (configuration not stated)	1.6*	.	.	1.3*	.
CCOC(=O)C1=C(Cc2ccc(F)cc2)C(=O)c2ccccc2C1=O	68.8	6.5*	0.8*	65.0	87.2
CCOc1ccc(CNC(=O)CCCOc2cc(=O)n(C)c3ccccc23)cc1	91.5	84.8	76.3	99.6	103.1
CCOC(=O)Cc1c(C)nc2c(-c3ccccc3)c(-c3ccccc3)[nH]n2c1=O	72.2	74.5	32.0*	68.0	92.0
Cn1nc(-c2ccc(Cl)cc2)c2cc(C(=O)NCC3CCCO3)sc21 (configuration not stated)	53.3	75.7	51.4	58.4	79.1
Cc1ccc(-c2nn(CC(=O)Nc3ccc4c(c3)nc3n4CCOC3)c(=O)c3ccccc23)cc1	93.3	49.8	88.7	79.1	95.7
Cc1ccc(OCc2nc(-c3ccccn3)n[nH]2)cc1	90.9	81.8	33.4*	71.9	99.8
COC(=O)c1ccc(NC(=O)c2sc3nc(-c4ccccc4)cn3c2C)cc1	60.6	69.7	36.7*	56.6	100.3
COc1ccc(C(=O)c2c(C(F)(F)F)oc3c2C(=O)c2ccccc2C3=O)cc1	1.2*	3.2*	81.5	1.8*	2.3*
Cc1c(CN(C)C)c2c(n1Cc1ccccc1)C(=O)c1ccc(Br)cc1-2	10.3	22.4*	5.5*	8.5	45.9*
COc1cc(C)nc(N2CCCC(C(=O)Nc3cccc(Cl)c3Cl)C2)n1 (configuration not stated)	99.4	59.8	11.0*	82.1	70.4
CC(C)C1Oc2ccccc2N(CC(=O)N(Cc2ccccn2)CC2CCCO2)C1=O (configuration not stated)	98.2	102.7	71.1	92.0	92.9
CC(C)n1nc(C(=O)OCn2nnc3ccccc3c2=O)c2ccccc2c1=O	75.4	.	.	89.6	.
CC(=O)CCS(=O)(=O)c1ccc(NC(C)=O)cc1	101.9	97.1	0.2*	106.6	93.3
Cc1cccc(N2CCN(C(=O)c3ccncc3)CC2)c1C	32.9	65.5	21.4*	32.4	81.5
CC(=O)Nc1nc2ccccc2n1CCN1CCOCC1	94.0	.	.	105.5	.
COc1ccc(C(=O)Nc2nnc(-c3ccco3)s2)cc1	1.6*	55.0	8.2*	1.8*	96.5
COc1ccc(C(=O)NC(=S)Nc2ccc(N3CCOCC3)c(Cl)c2)cc1[N+](=O)[O-]	79.0	.	.	84.8	.
CCOC(=O)C1=C(C)N=C2SC(C(=O)OC)=CC(=O)N2C1c1cc(OC)c(OC)c(OC)c1 (configuration not stated)	86.0	.	.	93.1	.
N#Cc1c(-c2ccc(Cl)cc2)ccn2nc(C3CCCCC3)nc12	97.0	93.5	31.3*	92.5	86.2
CCN(C(=S)NC(=O)c1ccccc1Br)C1CCCCC1	80.5	.	.	83.6	.
SMILES	bCat KO growth	HUVEC inhibit	H69AR inhibit	PTEN del growth	Fibroblast inh
CCOC(=O)c1nc(Nc2ccc(C(=O)O)cc2)c2ccccc2n1	102.5	96.8	104.6	90.7	100.5
CCOC(=O)c1ccc(Nc2nc(C(=O)OCC)nc3ccccc23)cc1	91.7	69.8	37.7*	97.9	103.4
CC1SC(c2ccc(Cl)cc2Cl)NC1=O (configuration not stated)	90.5	103.0	92.4	95.0	94.0
COc1ccc(-n2c(CNc3ccc(C)cc3)nnc2SCC(=O)Nc2nc(-c3ccccc3)cs2)cc1	0.8*	.	.	0.4*	.
CCCC(=O)OCCNc1cc(SCc2ccco2)c2nonc2c1[N+](=O)[O-]	2.7*	.	.	13.6	.
COc1ccc(CCC(=O)N2CCN(C3CCCCC3)CC2)cc1	92.9	95.0	91.0	88.0	17.0*
COc1cccc(C2CC(c3ccccc3)Nc3ncnn32)c1 (configuration not stated)	92.4	99.5	98.3	87.0	98.5
S=C(NCCc1ccccn1)Nc1cccc(Cl)c1	86.3	.	.	106.5	.
C=CCN1CCN(c2ccncc2S(=O)(=O)N2CCOCC2)CC1	101.2	.	.	100.9	.
O=C(C[n+]1ccc(C(=O)N/N=C/c2ccc(O)cc2)cc1)c1ccccc1	94.7	95.6	93.3	100.2	103.8
O=c1c(C(c2ccccc2)c2c(O)sc3ccccc3c2=O)c(O)sc2ccccc12	84.8	66.7	36.4*	79.0	88.6
CC1CC(N(C(=O)c2ccccc2Cl)c2ccccc2)c2ccccc2N1 (configuration not stated)	38.9	.	.	28.9	.
Cc1ccc(OCc2nnnn2-c2ccccc2)cc1	87.5	.	.	93.8	.
O=C(Cn1nc(-c2ccccc2)c2ccccc2c1=O)Nc1ccc2c(c1)nc1n2CCOC1	91.6	102.7	29.4*	98.8	102.0
CCN(CC)CCNC1=NCCn2c1cc1cc(OC)ccc12	49.9	83.3	51.9	45.2	80.7
CCN(CC)S(=O)(=O)c1ccc(C2=NOC3(C2)N(C)c2ccccc2C3(C)C)cc1 (configuration not stated)	78.7	.	.	80.6	.
O=C(Nc1nc2ccccc2n1CCOc1ccccc1)c1ccco1	16.3	73.6	41.5	15.0	65.3
Cc1nc(NCc2ccc3c(c2)OCO3)c2nnn(Cc3ccccc3)c2n1	20.1	49.8	52.9	13.8	47.3*
O=C(CSC1=NCCN1)NC1CCCCCC1	47.4	65.7	88.7	65.7	90.9
CCCSc1cc(NCCOC(=O)CCC)c([N+](=O)[O-])c2nonc12	21.1	.	.	21.2	.
COc1cc(CNCc2ccccn2)ccc1OCc1cccc(Cl)c1	43.3	.	.	52.1	.
O=C(OCC(=O)N1CCc2ccccc21)C1=COCCO1	91.3	94.0	27.6*	106.2	99.1
CCOc1ccc(S(=O)(=O)Nc2cc(Cl)ccc2O)cc1	61.2	80.0	17.3*	59.0	95.8
Cc1nnc(Sc2c(N)n(C)c(=O)n(C)c2=O)s1	99.9	95.0	99.8	98.2	98.3
C=C(C)COc1ccc(-c2ncncc2Oc2ccc(OC)cc2)c(O)c1	84.8	89.0	48.2	86.7	98.4
SMILES	bCat KO growth	HUVEC inhibit	H69AR inhibit	PTEN del growth	Fibroblast inh
COc1cc(/C=C(\C#N)c2ccccn2)ccc1OCC(=O)Nc1ccc(Br)cc1	5.4*	.	.	5.0	.
Cc1ccc(C(=O)Nc2nc3ccc(S(C)(=O)=O)cc3s2)o1	61.2	66.5	29.2*	63.8	76.9
CCOC(=O)C1CCN(C(=O)c2c(C)oc3c2C(=O)c2ccccc2C3=O)CC1	1.1*	.	.	0.7*	.
CC1CCN(S(=O)(=O)c2ccc(S(=O)(=O)N3CCCN(Cc4ccccc4)C3)cc2)CC1	.	81.4	80.4	.	99.4
CC1=Nc2ccccc2/C1=C\c1nc(-c2ccc(C(F)(F)F)cc2)oc1O	93.4	76.3	84.3	103.4	93.5
CCN(CC)CCN(Cc1cc2cc3c(cc2[nH]c1=O)OCCO3)C(=O)NC1CCCCC1	90.4	89.2	34.6*	82.6	92.8
Cc1cc(C)nc(N2CCC(C(=O)NCC3CCCCC3)CC2)n1	100.6	98.1	93.5	98.5	102.8
